Screening data: PubChem BioAssay, several laboratories
A selection: hits, their analogues and other compounds. The true share with any hit is near 3%.
ANO1 activ = TMEM16A chloride channel activators or potentiators, primary screen, cell-based, HTS | Anoctamin-1 (Mus musculus), Q8BHY3 | HEK293 TMEM16A/YFP-H148Q/I152L, iodide quench fluorescence; active compounds read low | B-score at 10 µM | 340,000 compounds, 0.3% hits;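 active means fluorescence-ratio B-score plate-corrected deviation score at least 3 library SD below zero, with starting fluorescence score within 5 deviations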;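 further: channel opened by trigger with iodide after compound preincubation; score built on the fluorescence ratio of max minus min over baseline; more negative score means more quench and so TMEM16A activation or potentiation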
SR-BI HDL uptake = inhibitors of SR-BI mediated HDL lipid uptake, primary screen, ldlA[mSR-BI] cells, fluorescence, single point. AID 488896, 2010. ldlA[mSR-BI] CHO cells, DiI-HDL uptake fluorescence, 3 h. Scavenger receptor class B member 1 (Mus musculus), Q61009. inhibition, % at 12.5 µM. 320,000 compounds, 0.96% hits;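 active means mean replicate inhibition of at least 70% and a set share of replicates each scoring 70 or more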
SR-BI uptake up = activators of SR-BI mediated DiI-HDL uptake, primary screen, ldlA[mSR-BI] CHO cells, DiI fluorescence; 3 h; 100 = double the neutral-control signal; activation, % at 12.5 µM; 320,000 compounds, 0.096% hits;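 active means mean replicate activation of at least 60% and every replicate at or above 60%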
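material = CHO ldlA[mSR-BI] cells | medium = Ham's F12 with 0.5% BSA, HEPES 25 mM, pH 7.4 | reagent = fluorescent DiI-HDL, 10 µg/mL final | compound dosing = single-point compound dose | incubation = 3 h, 37 °C | measured by = bottom-read fluorescence, 550/595 nm | measure = HDL uptake via cellular fluorescence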
Kir21 inh = inhibitors of mouse Kir2.1 inward-rectifier potassium channel | Inward rectifier potassium channel 2 (Mus musculus), P35561 | HEK293-Kir2.1, FluxOR thallium flux fluorescence; active compounds read low | B-score at 10 µM | 310,000 compounds, 0.85% hits | AID 1672, 2009;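 active means fluorescence ratio B-score at or below minus 3 SD of library scores, with starting-brightness B-score within 2 SD, cut at about -4.2 in these data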;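 further: channel flux triggered by added potassium and thallium sulfate stimulus; B-score of peak minus minimum fluorescence over baseline after thallium stimulus; more negative B-score means stronger Kir2.1 block with less thallium influx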
TMEM16A inh = TMEM16A chloride channel inhibitors, primary screen, cell-based, HTS. 310,000 compounds, 1.2% hits. HEK293 TMEM16A/YFP iodide influx fluorescence, ionomycin. normalized B-score (activity score, 25-100; higher = stronger inhibition) at 10 µM. Anoctamin-1 (Mus musculus), Q8BHY3;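 active means ratio plate-corrected score three or more library SD toward inhibition, starting fluorescence score within five deviations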;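 further: score derived from kinetic fluorescence span divided by baseline fluorescence per well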
FID counter = compounds displacing fluorescent DNA intercalator, primary screen, artefact control for HCV NS3 helicase inhibitor project, biochemical, FID fluorescence; DNA fluorescent intercalator displacement; inhibition, % at 7.9 µM; 290,000 compounds, 0.17% hits; in the data active means inhibition above about 37%;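 further: higher means more ethidium bromide displaced from hairpin DNA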
TMEM16A reconf = TMEM16A chloride channel inhibitors, confirmation, cell-based, re-confirmation; inhibition, % at 10 µM; 2,300 compounds, 39% hits; shares compounds with TMEM16A inh; HEK293 TMEM16A/YFP-H148Q, iodide quench fluorescence; ionomycin added to raise cell calcium;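 active means mean duplicate percent inhibition, scaled so buffer wells are 0 and the reference blocker 100, over three buffer SD above buffer mean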
HEK293 Ca mobil = calcium mobilization in TMEM16A/YFP HEK293 cells, confirmation, counter-screen for TMEM16A inhibitor project | shares compounds with TMEM16A inh | Fluo4 calcium mobilization | calcium response (% of ionomycin), % at 10 µM | 2,300 compounds, 2% hits | AID 652231, 2013;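 active means duplicate-averaged calcium signal over 20% of the ionomycin maximum, relative to buffer baseline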;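 further: each well's signal is peak minus trough fluorescence divided by its pre-addition baseline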
Parental YFP cnt = iodide YFP quench changes in parental YFP-HEK293, counter-screen for TMEM16A inhibitor project, cell-based. shares compounds with TMEM16A inh. ionomycin. YFP ratio F(max-min)/F0 at 10 µM. 2,300 tested, under 10 active. AID 652233, 2013;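 active means yellow fluorescent protein signal ratio exceeding the buffer control mean by over 5 SD of those controls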;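 further: ratio is mean of duplicate wells from kinetic YFP trace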
ClC-1 rat inh = ClC-1 chloride channel inhibition, selectivity assay for TMEM16A inhibitor project, cell-based, voltage-dependent ClC-1 | shares compounds with TMEM16A inh | CHO ClC-1-YFP, iodide influx fluorescence quench; iodide control reads 0, buffer control 100 | ratio percent, % at 10 µM | 2,300 tested, under 10 active | AID 652236, 2013;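 active means duplicate-mean ratio percent above the mean of iodide-only control wells, which defines zero, plus 5 of their SD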;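 further: higher percent means stronger block of ClC-1 iodide influx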
Target sequence (P35524 whole entry, looked up): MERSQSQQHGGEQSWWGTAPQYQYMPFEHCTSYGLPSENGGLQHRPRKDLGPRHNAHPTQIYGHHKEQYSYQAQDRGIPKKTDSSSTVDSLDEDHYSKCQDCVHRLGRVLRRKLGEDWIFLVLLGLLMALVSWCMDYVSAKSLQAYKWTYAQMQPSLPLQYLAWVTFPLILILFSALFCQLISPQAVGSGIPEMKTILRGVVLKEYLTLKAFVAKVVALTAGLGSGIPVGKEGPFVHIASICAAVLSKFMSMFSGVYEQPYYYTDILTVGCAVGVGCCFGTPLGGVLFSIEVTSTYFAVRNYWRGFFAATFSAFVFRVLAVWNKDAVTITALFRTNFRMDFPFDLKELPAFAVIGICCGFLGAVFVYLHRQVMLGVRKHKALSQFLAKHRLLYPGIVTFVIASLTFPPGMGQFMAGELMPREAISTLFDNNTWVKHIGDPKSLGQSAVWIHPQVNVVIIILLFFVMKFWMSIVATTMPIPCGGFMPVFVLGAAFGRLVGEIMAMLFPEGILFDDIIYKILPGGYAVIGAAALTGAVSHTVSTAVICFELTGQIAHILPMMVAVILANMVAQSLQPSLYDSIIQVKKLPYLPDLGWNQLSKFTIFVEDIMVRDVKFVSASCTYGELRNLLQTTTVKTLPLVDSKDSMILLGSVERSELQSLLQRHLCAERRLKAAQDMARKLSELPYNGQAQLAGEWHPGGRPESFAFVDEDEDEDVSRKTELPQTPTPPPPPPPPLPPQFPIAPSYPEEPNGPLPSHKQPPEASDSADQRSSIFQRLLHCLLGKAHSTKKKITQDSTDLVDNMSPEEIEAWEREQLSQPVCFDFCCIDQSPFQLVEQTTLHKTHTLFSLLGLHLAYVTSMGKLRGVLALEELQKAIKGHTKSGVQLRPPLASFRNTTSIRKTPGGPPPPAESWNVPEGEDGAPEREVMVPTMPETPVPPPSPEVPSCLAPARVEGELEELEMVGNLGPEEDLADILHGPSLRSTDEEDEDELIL
Each line names hits and unclear results; the compound was inactive in the other large screens (follow-up assays come after a bar, where shown).

CC(=O)Nc1cc2c(cc1Br)-c1ccccc1C2	none (no result: Kir21 inh, TMEM16A inh, FID counter)
CC(C)(C)c1csc(NC(=O)Cc2ccc(S(=O)(=O)N3CCOCC3)s2)n1	TMEM16A inh 100 (no result: FID counter) | TMEM16A reconf 24% | HEK293 Ca mobil inactive | Parental YFP cnt inactive | ClC-1 rat inh inactive
OCCCn1c(-c2ccccc2)csc1=Nc1ccccc1	SR-BI uptake up inconclusive, TMEM16A inh 100 | TMEM16A reconf 28% | HEK293 Ca mobil inactive | Parental YFP cnt inactive | ClC-1 rat inh inactive
COc1ccccc1OCCCOc1ccc(C)cc1Br	none
Cc1nonc1C(=O)N1CCCC(Nc2ccc(C(C)C)cc2)C1 (stereo unspecified)	none
CC(=O)c1ccc(N2CCN(S(=O)(=O)c3ccc4c(c3)CC(C)N4C(=O)C3CC3)CC2)cc1 (stereo unspecified)	none
COc1ccc(Cl)cc1NC(=O)CN(C)C1CCCCC1	none | TMEM16A reconf inactive | HEK293 Ca mobil inactive | Parental YFP cnt inactive | ClC-1 rat inh inactive
O=C(CCCN1C(=O)c2ccccc2C1=O)N1CCc2ccccc2C1	TMEM16A inh 25 | TMEM16A reconf inactive | HEK293 Ca mobil inactive | Parental YFP cnt inactive | ClC-1 rat inh inactive
CC(/C=C1\SC(=S)N(C(C(=O)O)c2ccccc2)C1=O)=C\c1ccccc1 (stereo unspecified)	TMEM16A inh 100 (no result: SR-BI HDL uptake, SR-BI uptake up) | TMEM16A reconf 71.5% | HEK293 Ca mobil inactive | Parental YFP cnt inactive | ClC-1 rat inh inactive
O=C(N/N=C/c1c[nH]c2ccccc12)c1cc(-c2ccccc2)n[nH]1	none
CCOc1ccc(OCc2ccc(C(=O)N3CCCC3)o2)cc1	none
C=CCN(CC=C)C(=O)Nc1cc(Cl)ccc1OC	TMEM16A inh 25 | TMEM16A reconf inactive | HEK293 Ca mobil inactive | Parental YFP cnt inactive | ClC-1 rat inh inactive
O=C(COc1ccc(Br)cc1)Nc1ccc(NC(=O)c2ccccc2)cc1	none
Cc1ccc(-c2nc(CSCC(=O)N3CCN(C(=O)c4ccco4)CC3)c(C)o2)cc1	none
Cc1ccc(C(=O)C=CNNC(=O)c2ccccc2)cc1	none
O=c1nc(-c2ccccc2)c2cc(SC(F)F)ccc2[nH]1	none
O=C1CC(c2ccc(O)cc2)Oc2cc(O)cc(O)c21 (stereo unspecified)	none
CCOC(=O)C1(Cc2ccccc2Cl)CCN(Cc2csc(C(C)=O)c2)CC1	TMEM16A inh 25 | TMEM16A reconf inactive | HEK293 Ca mobil inactive | Parental YFP cnt inactive | ClC-1 rat inh inactive
C[C@H](CO)N1C[C@H](C)[C@@H](CN(C)Cc2ccc(Cl)c(Cl)c2)Oc2c(NS(=O)(=O)c3cn(C)cn3)cccc2C1=O	none (no result: Kir21 inh, TMEM16A inh, FID counter)
Cc1ccc(C2(CC(=O)Nc3nccs3)CCOC(C(C)C)C2)cc1 (stereo unspecified)	none
c1ccc(-c2ccccc2OCCCN2CCCCCC2)cc1	none
CCCn1nnnc1NCc1ccccc1OCc1ccc(F)cc1	none | TMEM16A reconf inactive | HEK293 Ca mobil inactive | Parental YFP cnt inactive | ClC-1 rat inh inactive
Nc1c(C(=O)O)ccc2c1C(=O)c1ccccc1C2=O	none
CC(=O)Oc1ccc(-c2cccc(C(=O)NCC(=O)O)c2)cc1	TMEM16A inh 25 | TMEM16A reconf inactive | HEK293 Ca mobil inactive | Parental YFP cnt inactive | ClC-1 rat inh inactive
COc1ccccc1N1CCN(C(=O)c2cn(C)c3ccc(S(=O)(=O)N4CCOCC4)cc3c2=O)CC1	none
Cc1ccc(C)c(CN2CCN(c3ncccn3)CC2)c1	none
Cc1cccc(N(C)S(=O)(=O)c2ccc(-c3cc(C)no3)s2)c1	TMEM16A inh 25 | TMEM16A reconf inactive | HEK293 Ca mobil inactive | Parental YFP cnt inactive | ClC-1 rat inh inactive
CCSc1nnc(NC(=O)CSc2nccn2-c2cccc(C)c2C)s1	TMEM16A inh 25 (no result: ANO1 activ, SR-BI HDL uptake, SR-BI uptake up) | TMEM16A reconf inactive | HEK293 Ca mobil inactive | Parental YFP cnt inactive | ClC-1 rat inh inactive
c1ccc(-c2csc(N3CCN(c4ccccn4)CC3)n2)cc1	TMEM16A inh 25 | TMEM16A reconf inactive | HEK293 Ca mobil inactive | Parental YFP cnt inactive | ClC-1 rat inh inactive
O=C(CCNc1ccc(F)cc1)c1ccco1	TMEM16A inh 100 | TMEM16A reconf inactive | HEK293 Ca mobil inactive | Parental YFP cnt inactive | ClC-1 rat inh inactive
Cc1cc(C)n(CC(=O)NNC(=O)c2cccc(C(F)(F)F)c2)n1	none
O=C(c1cc(-c2ccccc2)nc2ccccc12)N1N=C(C(F)F)CC1(O)C(F)F (stereo unspecified)	TMEM16A inh 100 | TMEM16A reconf inactive | HEK293 Ca mobil inactive | Parental YFP cnt inactive | ClC-1 rat inh inactive
Cc1ccc(Cl)cc1N1CCN(C(=O)c2cc3c(=O)[nH]c4ccccc4c3n2C)CC1	TMEM16A inh 25 | TMEM16A reconf 37.5% | HEK293 Ca mobil inactive | Parental YFP cnt inactive | ClC-1 rat inh inactive
N#Cc1c(-c2ccc(F)cc2)noc1N	TMEM16A inh 100 | TMEM16A reconf inactive | HEK293 Ca mobil inactive | Parental YFP cnt inactive | ClC-1 rat inh inactive
CCN(CC)CCNC(=O)c1cc2c(-c3ccc(Cl)cc3)nn(C)c2s1	none
Cc1cccc(-c2nnc(NC(=O)c3ccc(N4C(=O)CCC4=O)cc3)s2)c1	none | TMEM16A reconf inactive | HEK293 Ca mobil inactive | Parental YFP cnt inactive | ClC-1 rat inh inactive
Cc1ccc(C(C)C)c(OCC(O)CNC2CCCC2)c1 (stereo unspecified)	none
CSc1nc2ccc(NS(=O)(=O)c3cccc(Cl)c3Cl)cc2s1	TMEM16A inh 100 | TMEM16A reconf 62% | HEK293 Ca mobil inactive | Parental YFP cnt inactive | ClC-1 rat inh inactive
